Columns and labels:
[1] = target: T1, 5-hydroxytryptamine receptor 6 (Homo sapiens, UniProt P50406); assay: Agonist activity at human cloned 5HT6 receptor expressed in HeLa cells assessed as induction of adenylyl cyclase activity by RIA; assay type: functional, cell-based
Method in brief: (§1)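 Transfected HeLa cells expressing human 5-HT6 were washed with Krebs buffer and preincubated 5 min at 37 °C in Krebs with 500 µM IBMX. They were then stimulated 10 min at 37 °C with compound over 0.1–10000 nM. Agonist potency came from concentration–response curves, and percent efficacy was taken relative to a serotonin maximal response.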

[2] = target: T1, 5-hydroxytryptamine receptor 6; assay: Displacement of [3H]LSD from human cloned 5HT6 receptor expressed in HeLa cells; assay type: cell-based
Method in brief: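 Radioligand binding used human 5-HT6 receptor stably expressed in HeLa cells with [3H]LSD as the radioligand. Affinity is reported as Ki.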

[3] = target: T1, 5-hydroxytryptamine receptor 6; assay: Agonist activity at human cloned 5HT6 receptor expressed in HeLa cells assessed as induction of adenylyl cyclase activity by RIA relative to serotonin; assay type: functional, cell-based; method in brief: as §1
[4] = species on record: Homo sapiens; assay: Selectivity ratio of IC50 for human cloned dopamine D4 receptor to human cloned 5HT6 receptor
[5] = target: 5-hydroxytryptamine receptor 1B (Homo sapiens) (UniProt P28222); assay: Displacement of [3H]5-HT from human cloned 5HT1B receptor expressed in CHO cells at 1 uM; assay type: cell-based
Chain of 5-hydroxytryptamine receptor 1B (Homo sapiens) (P28222 whole entry): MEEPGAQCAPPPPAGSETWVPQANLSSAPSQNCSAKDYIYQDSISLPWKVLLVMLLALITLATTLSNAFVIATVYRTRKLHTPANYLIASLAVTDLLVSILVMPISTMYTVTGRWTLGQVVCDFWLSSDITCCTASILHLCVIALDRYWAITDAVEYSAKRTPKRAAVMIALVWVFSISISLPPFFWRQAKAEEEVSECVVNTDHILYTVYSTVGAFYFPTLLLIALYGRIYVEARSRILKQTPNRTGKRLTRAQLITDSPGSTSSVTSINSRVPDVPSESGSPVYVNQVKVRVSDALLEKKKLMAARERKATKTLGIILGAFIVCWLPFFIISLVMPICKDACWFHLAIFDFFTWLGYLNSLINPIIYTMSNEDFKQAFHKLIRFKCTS
Method in brief: (§2)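 Human 5-HT1B, 5-HT1D and 5-HT1F receptors were stably expressed in CHO cells and labelled with [3H]-5-HT. Results are given as percent inhibition at a single 1 µM concentration.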

[6] = target: 5-hydroxytryptamine receptor 1D (Homo sapiens) (UniProt P28221); assay: Displacement of [3H]5-HT from human cloned 5HT1D receptor expressed in CHO cells at 1 uM; assay type: cell-based; method in brief: as §2
Chain of 5-hydroxytryptamine receptor 1D (Homo sapiens) (P28221 whole entry): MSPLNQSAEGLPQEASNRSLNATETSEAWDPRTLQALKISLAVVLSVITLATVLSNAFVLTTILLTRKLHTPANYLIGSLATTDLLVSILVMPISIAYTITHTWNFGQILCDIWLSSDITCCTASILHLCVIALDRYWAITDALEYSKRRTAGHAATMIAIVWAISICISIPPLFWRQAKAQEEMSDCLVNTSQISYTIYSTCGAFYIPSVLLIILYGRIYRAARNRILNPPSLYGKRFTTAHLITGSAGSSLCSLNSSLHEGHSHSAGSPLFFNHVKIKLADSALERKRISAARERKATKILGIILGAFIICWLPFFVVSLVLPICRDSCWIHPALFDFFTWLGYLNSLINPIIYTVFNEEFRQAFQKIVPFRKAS

[7] = target: D(3) dopamine receptor (Homo sapiens, UniProt P35462); assay: Displacement of [3H]spiperone from human cloned dopamine D3 receptor expressed in CHO-K1 cells; assay type: cell-based
Chain of D(3) dopamine receptor (P35462 whole entry): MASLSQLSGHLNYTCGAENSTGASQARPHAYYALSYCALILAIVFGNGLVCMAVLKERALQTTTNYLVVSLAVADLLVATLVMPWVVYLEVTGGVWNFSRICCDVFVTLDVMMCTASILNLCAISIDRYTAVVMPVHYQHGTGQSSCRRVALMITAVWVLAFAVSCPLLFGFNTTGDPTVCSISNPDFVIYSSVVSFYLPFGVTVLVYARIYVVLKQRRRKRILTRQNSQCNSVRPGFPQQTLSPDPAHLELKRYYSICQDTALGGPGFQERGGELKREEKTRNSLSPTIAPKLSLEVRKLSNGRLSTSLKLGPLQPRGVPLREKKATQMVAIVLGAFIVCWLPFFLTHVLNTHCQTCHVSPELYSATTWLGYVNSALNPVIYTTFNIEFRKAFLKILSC
Method in brief: (§3)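 Binding selectivity used stably expressed human receptors, 5-HT in CHO cells and dopamine in CHO-K1. Radioligands: [125I]DOI for 5-HT2A (agonist radioligand), [3H]-5-HT for 5-HT2C, [3H]LSD for 5-HT7, [3H]spiperone for D2, D3 and D4. Values are IC50 in nM.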

[8] = target: D(2) dopamine receptor (Homo sapiens, UniProt P14416); assay: Displacement of [3H]spiperone from human cloned dopamine D2 receptor expressed in CHO-K1 cells; assay type: cell-based; method in brief: as §3
Chain of D(2) dopamine receptor (P14416 whole entry): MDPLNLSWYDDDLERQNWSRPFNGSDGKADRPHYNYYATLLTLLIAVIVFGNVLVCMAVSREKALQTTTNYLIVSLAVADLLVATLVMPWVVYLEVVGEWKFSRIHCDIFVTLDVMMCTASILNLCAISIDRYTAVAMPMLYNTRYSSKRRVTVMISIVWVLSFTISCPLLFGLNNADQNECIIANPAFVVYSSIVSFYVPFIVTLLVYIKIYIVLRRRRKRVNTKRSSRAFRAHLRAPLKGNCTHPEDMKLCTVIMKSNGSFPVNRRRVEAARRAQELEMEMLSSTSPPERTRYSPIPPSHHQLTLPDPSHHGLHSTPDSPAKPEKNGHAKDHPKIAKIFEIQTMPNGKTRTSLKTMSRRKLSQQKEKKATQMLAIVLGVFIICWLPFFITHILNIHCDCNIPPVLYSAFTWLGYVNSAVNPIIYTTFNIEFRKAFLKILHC

[9] = target: T2, D(4) dopamine receptor (Homo sapiens, UniProt P21917); assay: Displacement of [3H]spiperone from human cloned dopamine D4 receptor expressed in CHO-K1 cells; assay type: cell-based; method in brief: as §3
T2 sequence (P21917 whole entry): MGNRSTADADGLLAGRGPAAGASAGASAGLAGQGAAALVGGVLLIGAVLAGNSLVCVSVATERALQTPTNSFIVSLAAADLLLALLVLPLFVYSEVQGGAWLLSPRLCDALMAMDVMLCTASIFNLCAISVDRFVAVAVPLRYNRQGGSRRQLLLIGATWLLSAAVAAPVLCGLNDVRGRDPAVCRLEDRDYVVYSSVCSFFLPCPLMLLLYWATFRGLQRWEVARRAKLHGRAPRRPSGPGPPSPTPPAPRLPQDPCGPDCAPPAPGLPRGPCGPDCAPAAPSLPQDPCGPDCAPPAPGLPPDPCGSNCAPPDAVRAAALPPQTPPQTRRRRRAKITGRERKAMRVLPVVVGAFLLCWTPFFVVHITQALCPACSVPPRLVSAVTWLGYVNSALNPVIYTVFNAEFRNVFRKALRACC

[10] = target: 5-hydroxytryptamine receptor 2A (Homo sapiens, UniProt P28223); assay: Displacement of [125I]DOI from human cloned 5HT2A receptor expressed in CHO cells; assay type: cell-based; method in brief: as §3
Chain of 5-hydroxytryptamine receptor 2A (P28223 whole entry): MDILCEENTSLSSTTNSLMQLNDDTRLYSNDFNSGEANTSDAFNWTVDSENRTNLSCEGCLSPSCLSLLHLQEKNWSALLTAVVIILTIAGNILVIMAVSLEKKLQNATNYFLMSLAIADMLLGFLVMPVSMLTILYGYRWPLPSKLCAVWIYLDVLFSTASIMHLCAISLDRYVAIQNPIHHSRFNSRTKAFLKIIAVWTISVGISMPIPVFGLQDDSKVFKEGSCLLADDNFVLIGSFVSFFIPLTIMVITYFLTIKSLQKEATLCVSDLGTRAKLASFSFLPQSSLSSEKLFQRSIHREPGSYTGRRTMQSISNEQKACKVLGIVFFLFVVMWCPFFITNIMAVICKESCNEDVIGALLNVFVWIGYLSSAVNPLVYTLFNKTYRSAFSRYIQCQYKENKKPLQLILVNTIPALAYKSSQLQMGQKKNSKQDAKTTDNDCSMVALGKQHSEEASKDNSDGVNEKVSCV

[11] = species on record: Homo sapiens; assay: Selectivity ratio of IC50 for human cloned 5HT2C receptor to human cloned 5HT6 receptor
[12] = target: 5-hydroxytryptamine receptor 7 (Homo sapiens, UniProt P34969); assay: Displacement of [3H]LSD from human cloned 5HT7 receptor expressed in CHO cells; assay type: cell-based; method in brief: as §3
Chain of 5-hydroxytryptamine receptor 7 (P34969 whole entry): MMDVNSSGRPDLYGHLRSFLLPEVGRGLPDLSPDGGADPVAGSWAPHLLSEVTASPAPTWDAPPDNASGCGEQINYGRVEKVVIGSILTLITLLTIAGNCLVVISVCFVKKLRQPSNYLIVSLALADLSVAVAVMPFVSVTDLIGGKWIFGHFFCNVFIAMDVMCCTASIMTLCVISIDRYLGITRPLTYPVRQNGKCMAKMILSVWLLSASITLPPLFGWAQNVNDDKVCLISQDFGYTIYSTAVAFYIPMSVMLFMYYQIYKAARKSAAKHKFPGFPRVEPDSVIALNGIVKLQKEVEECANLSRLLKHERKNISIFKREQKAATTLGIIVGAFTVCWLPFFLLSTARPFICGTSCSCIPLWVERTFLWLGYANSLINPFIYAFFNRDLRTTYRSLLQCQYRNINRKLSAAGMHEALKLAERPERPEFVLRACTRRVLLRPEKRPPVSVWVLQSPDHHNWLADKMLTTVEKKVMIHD

[13] = species on record: Homo sapiens; assay: Selectivity ratio of IC50 for human cloned 5HT1F receptor to human cloned 5HT6 receptor
[14] = species on record: Homo sapiens; assay: Selectivity ratio of IC50 for human cloned 5HT7 receptor to human cloned 5HT6 receptor
[15] = species on record: Homo sapiens; assay: Selectivity ratio of IC50 for human cloned dopamine D2 receptor to human cloned 5HT6 receptor
[16] = target: T3, 5-hydroxytryptamine receptor 2C (Homo sapiens, UniProt P28335); assay: Displacement of [3H]5-HT from human cloned 5HT2C receptor expressed in CHO cells; assay type: cell-based; method in brief: as §3
T3 sequence (P28335 whole entry): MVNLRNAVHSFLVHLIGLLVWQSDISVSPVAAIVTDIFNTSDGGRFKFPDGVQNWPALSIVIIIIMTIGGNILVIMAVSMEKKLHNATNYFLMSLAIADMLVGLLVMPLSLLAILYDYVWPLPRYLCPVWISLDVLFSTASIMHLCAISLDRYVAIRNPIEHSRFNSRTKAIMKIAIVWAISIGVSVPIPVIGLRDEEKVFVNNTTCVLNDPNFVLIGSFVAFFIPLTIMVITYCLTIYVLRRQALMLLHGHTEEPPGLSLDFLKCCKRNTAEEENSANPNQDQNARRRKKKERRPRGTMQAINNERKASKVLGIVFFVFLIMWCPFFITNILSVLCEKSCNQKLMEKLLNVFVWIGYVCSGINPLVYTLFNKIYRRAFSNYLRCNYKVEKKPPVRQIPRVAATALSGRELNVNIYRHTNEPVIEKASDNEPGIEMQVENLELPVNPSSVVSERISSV

[17] = target: T4, 5-hydroxytryptamine receptor 1F (Homo sapiens) (UniProt P30939); assay: Displacement of [3H]5-HT from human cloned 5HT1F receptor expressed in CHO cells at 1 uM; assay type: cell-based; method in brief: as §2
T4 sequence (whole entry): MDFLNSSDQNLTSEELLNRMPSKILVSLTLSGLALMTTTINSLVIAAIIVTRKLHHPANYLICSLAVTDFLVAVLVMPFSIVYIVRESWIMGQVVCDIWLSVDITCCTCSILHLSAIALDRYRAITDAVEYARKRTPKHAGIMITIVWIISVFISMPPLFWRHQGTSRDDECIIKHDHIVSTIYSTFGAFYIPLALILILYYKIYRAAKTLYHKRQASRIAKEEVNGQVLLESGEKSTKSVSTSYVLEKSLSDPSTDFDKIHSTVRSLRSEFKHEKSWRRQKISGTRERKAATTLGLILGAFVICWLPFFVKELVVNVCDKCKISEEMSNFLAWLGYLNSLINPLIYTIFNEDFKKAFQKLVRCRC

[18] = species on record: Homo sapiens; assay: Selectivity ratio of IC50 for human cloned 5HT1B receptor to human cloned 5HT6 receptor
[19] = species on record: Homo sapiens; assay: Selectivity ratio of IC50 for human cloned 5HT1D receptor to human cloned 5HT6 receptor
[20] = species on record: Homo sapiens; assay: Selectivity ratio of IC50 for human cloned dopamine D3 receptor to human cloned 5HT6 receptor
[21] = species on record: Homo sapiens; assay: Selectivity ratio of IC50 for human cloned 5HT2A receptor to human cloned 5HT6 receptor
[22] = target: T1, 5-hydroxytryptamine receptor 6; assay: Antagonist activity at human cloned 5HT6 receptor expressed in HeLa cells assessed as inhibition of adenylyl cyclase activity by RIA; assay type: functional, cell-based
[23] = target: T1, 5-hydroxytryptamine receptor 6; assay: Antagonist activity at human cloned 5HT6 receptor expressed in HeLa cells assessed as inhibition of adenylyl cyclase activity by RIA relative to serotonin; assay type: functional, cell-based

T1 sequence (P50406 whole entry): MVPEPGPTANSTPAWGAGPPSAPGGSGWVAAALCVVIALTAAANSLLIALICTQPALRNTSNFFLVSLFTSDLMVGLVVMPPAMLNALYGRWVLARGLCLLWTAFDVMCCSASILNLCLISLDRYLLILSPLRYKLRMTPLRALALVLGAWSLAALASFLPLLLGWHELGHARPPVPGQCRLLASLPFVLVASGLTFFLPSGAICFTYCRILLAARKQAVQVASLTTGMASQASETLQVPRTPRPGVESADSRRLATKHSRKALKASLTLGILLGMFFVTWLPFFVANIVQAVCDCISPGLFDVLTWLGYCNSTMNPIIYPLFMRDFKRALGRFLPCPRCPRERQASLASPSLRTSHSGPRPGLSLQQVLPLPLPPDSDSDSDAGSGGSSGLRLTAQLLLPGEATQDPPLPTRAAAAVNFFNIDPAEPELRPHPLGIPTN

Row | EC50 [1] [nM] | Ki [2] [nM] | Emax [3] [%] | SMILES | other results
1 | 63 | 1.6 | 65 | NCCn1cc(S(=O)(=O)c2cccc3ccccc23)c2cccnc21 | 
2 | 85 | 2.1 | 97 | NCCn1cc(S(=O)(=O)c2ccccc2C(F)(F)F)c2cccnc21 | 
3 | 31 |  | 66 | CN(C)CCn1cc(S(=O)(=O)c2c(Cl)cccc2Cl)c2cccnc21 | 
4 | 154 |  | 74 | CN(C)CCn1cc(S(=O)(=O)c2cccs2)c2cccnc21 | 
5 | 15 | 2.3 | 86 | CN(C)CCn1cc(S(=O)(=O)c2cccc(Cl)c2)c2cccnc21 | Ratio IC50 [4]: > 50; inhibition [5]: 46%; inhibition [6]: 10%; IC50 [7]: > 5000 nM; IC50 [8]: > 5000 nM; IC50 [9]: > 5000 nM; IC50 [10]: 131 nM; Ratio IC50 [11]: > 50; IC50 [12]: 1220 nM; Ratio IC50 [13]: > 50; Ratio IC50 [14]: > 50; Ratio IC50 [15]: > 50; IC50 [16]: 477 nM; inhibition [17]: 29%; Ratio IC50 [18]: > 50; Ratio IC50 [19]: > 50; Ratio IC50 [20]: > 50; Ratio IC50 [21]: > 50
6 | 366 |  | 63 | CN(C)CCn1cc(S(=O)(=O)c2ccccc2)c2ccccc21 | 
7 | 35 | 2.9 | 65 | NCCn1cc(S(=O)(=O)c2cc(Cl)cc(Cl)c2)c2cccnc21 | 
8 | 25 |  | 94 | CN(C)CCn1cc(S(=O)(=O)c2ccccc2)c2cccnc21 | 
9 | 20 | 4.2 | 85 | Cc1c(S(=O)(=O)c2ccccc2)c2cccnc2n1CCN | 
10 | 28 | 4.3 | 80 | CN(C)CCn1cc(S(=O)(=O)c2cc(Cl)cc(Cl)c2)c2cccnc21 | 
11 | 47 | 4.7 | 100 | Cc1c(S(=O)(=O)c2ccccc2)c2cccnc2n1CCN(C)C | 
12 |  |  |  | CNCCn1cc(S(=O)(=O)c2cccc(Cl)c2)c2cccnc21 | IC50 [22]: 8.3 nM; Imax [23]: 100%
13 | 24 | 4.7 | 100 | NCCn1cc(S(=O)(=O)c2cccc(F)c2)c2cccnc21 | 

Source: ChEMBL document CHEMBL1155250, “Novel 1-aminoethyl-3-arylsulfonyl-1H-pyrrolo[2,3-b]pyridines are potent 5-HT(6) agonists” (Bioorg Med Chem, 2009)
